Experimental data published in ChEMBL document CHEMBL1921692 (J Med Chem, 2011).

Columns and labels:
[1] = biological target: T1, Growth hormone secretagogue receptor type 1 (Homo sapiens, UniProt Q92847); experiment: Agonist activity at human GRLN receptor expressed in HEK293 cells assessed as calcium binding by Ca2+ bioluminescence aequorin assay; type: functional, cell-based
How it was run: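 HEK-293 cells expressing human GRLN. Ca2+ bioluminescence read out by aequorin. Duplicate samples, maximum tolerated interassay variability ±10%. Full agonism defined as maximal response >70% of that of octanoylated human ghrelin.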

[2] = biological target: motilin receptor (Homo sapiens) (UniProt O43193); experiment: Selectivity ratio of EC50 for human motilin receptor to EC50 for human GRLN receptor
[3] = biological target: T1, Growth hormone secretagogue receptor type 1; experiment: Displacement of [125I-His9]-ghrelin from human GRLN receptor by radioligand binding assay
How it was run: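 Competitive binding on isolated membranes expressing GRLN, with 125I-His-9 octanoylated ghrelin as radioligand.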

[4] = Permeability across mucosal to serosal side in human Caco2 cells; type: ADME, cell-based; conditions: Caco-2, read-out: permeability
[5] = Permeability across serosal to mucosal side human Caco2 cells; type: ADME, cell-based; conditions: Caco-2, read-out: permeability
[6] = Drug metabolism in rat liver microsomes after 15 mins; type: ADME, Microsome; conditions: read-out: Drug metabolism
[7] = Cmax in cynomolgus monkey at 8 mg/kg, po; type: ADME, organism-based, Macaca fascicularis; set-up: dose 8 mg/kg, route oral; conditions: in vivo
Rattus norvegicus = experiment: Induction of gastric emptying in overnight-fasted iv dosed Wistar rat measured after 15 mins by […] analysis; type: functional, organism-based, Stomach
How it was run: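 Overnight-fasted male Wistar rats (200 ± 20 g), N = 5 per point. Compound given IV in 9% 2-hydroxypropyl-β-cyclodextrin together with an oral 2% methylcellulose meal containing 0.05% phenol red (2 mL). Sacrifice 15 min later; phenol red left in stomach read at 560 nm. […] Metoclopramide positive control at 10 mg/kg IV.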

Cynomolgus monkey [8] = experiment: Oral bioavailability in cynomolgus monkey at […]; conditions: in vivo
[9] = Dissociation constant, pKa of the compound; type: physicochemical
[10] = Cmax in Sprague-Dawley rat at 8 mg/kg, po; type: ADME, organism-based; set-up: dose 8 mg/kg, route oral; conditions: in vivo
How it was run: (§1)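 Male Sprague−Dawley rats (250 ± 20 g), 3 per compound in a single experiment, gavage 8 mg/kg in physiological saline. Blood taken at 12 time points over 6 h into K3EDTA tubes. Plasma stored at −20 °C, assayed by LC-MS/MS, noncompartmental analysis.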

Salmonella typhimurium = experiment: Induction of mutagenicity in Salmonella Typhimurium up to 5000 ug/plate by Ames test; type: toxicity, organism-based; conditions: salmonella enterica subsp. enterica serovar typhimurium
How it was run: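 Ames test run up to 5000 μg/plate.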

Cytochrome P450 2C19 = Cytochrome P450 2C19 (Homo sapiens, UniProt P33261); experiment: Inhibition of human CYP2C19; type: ADME
Cytochrome P450 2C19, sequence (P33261 whole entry): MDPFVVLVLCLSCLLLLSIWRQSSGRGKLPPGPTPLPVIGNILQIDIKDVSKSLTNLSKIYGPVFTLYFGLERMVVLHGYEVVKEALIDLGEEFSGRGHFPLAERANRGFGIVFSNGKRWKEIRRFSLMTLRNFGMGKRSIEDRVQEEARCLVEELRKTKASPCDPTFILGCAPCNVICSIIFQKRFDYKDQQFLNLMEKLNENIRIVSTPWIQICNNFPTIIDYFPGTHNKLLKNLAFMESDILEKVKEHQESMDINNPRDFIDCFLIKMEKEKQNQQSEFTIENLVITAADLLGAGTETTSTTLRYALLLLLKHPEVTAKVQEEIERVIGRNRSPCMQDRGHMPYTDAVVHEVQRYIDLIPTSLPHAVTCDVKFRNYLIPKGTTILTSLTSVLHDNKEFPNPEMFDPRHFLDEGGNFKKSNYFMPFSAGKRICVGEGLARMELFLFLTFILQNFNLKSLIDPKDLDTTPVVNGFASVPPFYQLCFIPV

Cytochrome P450 3A4 = Cytochrome P450 3A4 (Homo sapiens, UniProt P08684); experiment: Inhibition of human CYP3A4; type: ADME
Cytochrome P450 3A4, sequence (P08684 whole entry): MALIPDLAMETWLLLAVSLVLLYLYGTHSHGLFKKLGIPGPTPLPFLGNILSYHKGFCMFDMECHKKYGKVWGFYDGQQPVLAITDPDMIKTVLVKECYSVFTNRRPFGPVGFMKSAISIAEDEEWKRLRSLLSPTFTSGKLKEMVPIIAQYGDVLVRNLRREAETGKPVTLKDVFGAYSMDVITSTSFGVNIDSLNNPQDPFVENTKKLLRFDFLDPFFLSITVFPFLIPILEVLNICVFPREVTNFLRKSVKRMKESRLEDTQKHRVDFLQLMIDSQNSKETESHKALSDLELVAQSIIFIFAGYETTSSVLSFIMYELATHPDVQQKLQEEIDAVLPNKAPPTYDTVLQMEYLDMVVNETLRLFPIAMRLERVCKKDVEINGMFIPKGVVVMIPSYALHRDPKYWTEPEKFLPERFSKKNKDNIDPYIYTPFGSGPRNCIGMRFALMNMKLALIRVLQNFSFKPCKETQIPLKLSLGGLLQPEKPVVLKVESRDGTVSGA

[11] = Oral bioavailability in Sprague-Dawley rat at 8 mg/kg; conditions: in vivo
Cynomolgus monkey [12] = experiment: AUC (0 to infinity) in cynomolgus monkey at […], po; conditions: in vivo
Cytochrome P450 2C9 = Cytochrome P450 2C9 (Homo sapiens, UniProt P11712); experiment: Inhibition of human CYP2C9; type: ADME
Cytochrome P450 2C9, sequence (P11712 whole entry): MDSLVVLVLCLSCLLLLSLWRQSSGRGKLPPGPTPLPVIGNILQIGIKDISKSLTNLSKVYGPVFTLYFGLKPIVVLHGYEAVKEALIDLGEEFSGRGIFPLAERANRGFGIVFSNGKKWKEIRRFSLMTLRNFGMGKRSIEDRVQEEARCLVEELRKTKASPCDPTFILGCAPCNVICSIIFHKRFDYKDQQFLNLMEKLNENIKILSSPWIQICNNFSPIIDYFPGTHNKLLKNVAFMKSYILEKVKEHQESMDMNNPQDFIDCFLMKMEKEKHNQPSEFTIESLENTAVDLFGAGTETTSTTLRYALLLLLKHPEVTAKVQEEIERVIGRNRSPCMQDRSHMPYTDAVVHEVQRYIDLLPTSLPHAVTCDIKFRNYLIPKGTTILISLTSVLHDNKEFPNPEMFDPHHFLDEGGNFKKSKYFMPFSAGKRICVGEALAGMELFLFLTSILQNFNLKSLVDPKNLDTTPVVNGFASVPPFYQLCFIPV

Cytochrome P450 2D6 = Cytochrome P450 2D6 (Homo sapiens, UniProt P10635); experiment: Inhibition of human CYP2D6; type: ADME
Cytochrome P450 2D6, sequence (P10635 whole entry): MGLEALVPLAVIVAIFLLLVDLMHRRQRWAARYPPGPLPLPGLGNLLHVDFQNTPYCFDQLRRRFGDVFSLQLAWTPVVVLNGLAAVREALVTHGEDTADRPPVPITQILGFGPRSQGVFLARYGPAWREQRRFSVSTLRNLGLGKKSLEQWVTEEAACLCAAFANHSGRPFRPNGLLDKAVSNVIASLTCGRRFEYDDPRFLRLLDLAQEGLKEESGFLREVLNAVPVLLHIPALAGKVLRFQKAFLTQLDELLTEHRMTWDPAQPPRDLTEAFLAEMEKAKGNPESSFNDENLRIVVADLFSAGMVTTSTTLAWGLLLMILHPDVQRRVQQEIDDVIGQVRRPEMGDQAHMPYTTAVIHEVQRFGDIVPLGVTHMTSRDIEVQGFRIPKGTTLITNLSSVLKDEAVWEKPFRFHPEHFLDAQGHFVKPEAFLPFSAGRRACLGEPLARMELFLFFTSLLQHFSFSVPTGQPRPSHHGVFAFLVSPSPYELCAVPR

[13] = AUC (0 to infinity) in Sprague-Dawley rat at 8 mg/kg, po; type: ADME, organism-based; set-up: time infinity, dose 8 mg/kg, route oral; conditions: plasma; how it was run: as §1
Cytochrome P450 1A2 = biological target: T2, Cytochrome P450 1A2 (Homo sapiens, UniProt P05177); experiment: Inhibition of human CYP1A2; type: ADME
T2 sequence (P05177 whole entry): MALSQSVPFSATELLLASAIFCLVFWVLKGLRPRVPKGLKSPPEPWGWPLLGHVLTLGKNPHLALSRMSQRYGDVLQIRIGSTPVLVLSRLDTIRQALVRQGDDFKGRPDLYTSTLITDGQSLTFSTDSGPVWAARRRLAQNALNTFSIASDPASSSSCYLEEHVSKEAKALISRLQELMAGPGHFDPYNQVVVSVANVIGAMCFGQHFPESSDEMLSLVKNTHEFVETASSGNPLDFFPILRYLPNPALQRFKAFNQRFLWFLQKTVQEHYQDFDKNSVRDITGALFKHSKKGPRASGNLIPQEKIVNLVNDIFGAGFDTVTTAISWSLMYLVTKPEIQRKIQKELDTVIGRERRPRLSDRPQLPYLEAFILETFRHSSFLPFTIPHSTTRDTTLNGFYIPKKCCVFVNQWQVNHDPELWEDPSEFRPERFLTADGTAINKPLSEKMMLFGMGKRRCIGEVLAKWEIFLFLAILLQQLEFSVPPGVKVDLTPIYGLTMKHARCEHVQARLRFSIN

[14] = Drug excretion in Sprague-Dawley rat assessed as unchanged recovery in feces at 6 mg/kg, iv measured after 30 mins; conditions: faeces
[15] = Elimination half life in cynomolgus monkey at 0.5 mg/kg, iv; conditions: in vivo, read-out: beta t1/2
[16] = Half life in human liver microsomes; type: ADME, Microsome
[17] = Clearance in cynomolgus monkey at 0.5 mg/kg, iv; conditions: in vivo
[18] = Volume of distribution at steady state in Sprague-Dawley rat at 2 m/kg, iv; type: ADME, organism-based; conditions: in vivo, read-out: Vdss
[19] = Clearance in Sprague-Dawley rat at 2 m/kg, iv; type: ADME, organism-based; conditions: in vivo
[20] = Volume of distribution at steady state in cynomolgus monkey at 0.5 mg/kg, iv; conditions: in vivo, read-out: Vdss
[21] = Elimination half life in Sprague-Dawley rat at 2 m/kg, iv; type: ADME, organism-based; conditions: in vivo, read-out: beta t1/2

T1 sequence (Q92847 whole entry): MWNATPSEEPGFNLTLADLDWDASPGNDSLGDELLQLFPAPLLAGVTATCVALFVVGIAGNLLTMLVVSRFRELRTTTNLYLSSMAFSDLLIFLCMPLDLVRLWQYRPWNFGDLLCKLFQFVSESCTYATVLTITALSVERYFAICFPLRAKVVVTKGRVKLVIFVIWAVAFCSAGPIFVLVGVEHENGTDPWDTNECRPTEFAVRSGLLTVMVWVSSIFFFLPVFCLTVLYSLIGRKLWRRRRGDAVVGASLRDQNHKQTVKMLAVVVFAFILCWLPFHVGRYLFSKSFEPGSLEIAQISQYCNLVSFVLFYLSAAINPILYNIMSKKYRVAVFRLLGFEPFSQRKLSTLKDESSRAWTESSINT

| SMILES | EC50 [1] [nM] | Ki [3] [nM] | Papp A→B [4] [×10⁻⁶ cm/s] | Papp B→A [5] [×10⁻⁶ cm/s] | metabolised at […] [6] [%] | Cmax [7] [nM] | EC50 (Rattus norvegicus) [mg/kg] | F (Cynomolgus monkey [8]) [%] | Cmax [10] [nM] | IC50 (Cytochrome P450 2C19) [µM] | IC50 (Cytochrome P450 3A4) [nM] | bioavailability [11] [%] | AUC (Cynomolgus monkey [12]) [µM·min] | IC50 (Cytochrome P450 2C9) [µM] | IC50 (Cytochrome P450 2D6) [µM] | AUC(0-inf) [13] [µM·h] | IC50 (Cytochrome P450 1A2) [µM] | also measured |
| --- | --- | --- | --- | --- | --- | --- | --- | --- | --- | --- | --- | --- | --- | --- | --- | --- | --- | --- |
| CCC[C@@H]1NCCOc2ccccc2/C=C/CNC(=O)[C@@H](Cc2ccccc2)NC(=O)CN(C)C1=O | 134 | 86 |  |  |  |  |  |  |  |  |  |  |  |  |  |  |  | Ratio EC50 [2]: > 100 |
| C[C@@H]1CN[C@@H](C2CC2)C(=O)N(C)[C@H](C)C(=O)N[C@H](Cc2ccc(F)cc2)C(=O)NCCCc2ccccc2O1.Cl.O [ULIMORELIN HYDROCHLORIDE] | 29 | 16 | 15 | 14 | 68 | 1400 | 0.91 | 24 | 390 | > 100 | 2400 | 24 | 75.4 | 66 | 84 | 1.37 | > 100 | pKa [9]: 7.17; Activity (Salmonella typhimurium): Non-toxic; dose excreted at 0.5 h [14]: 95% |
| C[C@@H]1C(=O)N[C@H](Cc2ccc(F)cc2)C(=O)NCCCc2ccc(F)cc2OCCN[C@@H](C2CC2)C(=O)N1C | 27 | 2.6 | 19.8 | 12.5 | 54 | 90 | 1.2 | 7 | 900 | > 100 | 1200 | 36 | 10.3 | > 100 | 31 | 1.67 | > 100 | half-life [15]: 29 min; half-life [16]: 41 min; clearance [17]: 20 mL/min/kg; Vd [18]: 1.8 L/kg; clearance [19]: 28 mL/min/kg; Vd [20]: 0.66 L/kg; half-life [21]: 44 min |
